Source: PubChem
NR2E3 ag-1 = human photoreceptor-specific nuclear receptor agonism | AID 602229 | 360,000 tested, 0.35% active | Q9Y5X4 | CHO-S Gal4-NCOR/VP16-NR2E3 two-hybrid, luciferase | inhibition of corepressor binding, % at 3.98 µM;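 active = inhibition above the mean of all tested compounds plus 3 SD, cut at about 70% in these data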;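 note: 0% = DMSO with NR2E3 transfected cells and 100% = cells lacking NR2E3 construct; higher means lower luciferase signal from less NR2E3 corepressor binding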
Target sequence (Q9Y5X4 whole entry, looked up, the tested form may be a part): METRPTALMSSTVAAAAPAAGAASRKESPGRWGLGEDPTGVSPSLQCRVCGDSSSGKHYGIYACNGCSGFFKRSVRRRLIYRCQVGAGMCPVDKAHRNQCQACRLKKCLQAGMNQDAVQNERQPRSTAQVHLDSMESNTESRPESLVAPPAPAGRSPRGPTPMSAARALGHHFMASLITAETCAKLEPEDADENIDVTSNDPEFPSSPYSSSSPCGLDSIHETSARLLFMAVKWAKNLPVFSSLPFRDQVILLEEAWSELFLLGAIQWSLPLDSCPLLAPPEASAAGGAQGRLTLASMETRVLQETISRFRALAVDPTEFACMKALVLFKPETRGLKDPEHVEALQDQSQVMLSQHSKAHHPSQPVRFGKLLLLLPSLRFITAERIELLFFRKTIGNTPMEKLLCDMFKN
697 NFkB inh = inhibitors of the PMA/ionomycin-induced NF-kB reporter in 697 B cells; inhibition, % at 4 µM; AID 435022; 697 B-cell NF-kB luciferase reporter, 16 h; 330,000 tested, 0.33% active; in the data active = inhibition above about 35%
GalR3 antag = human GalR3 antagonism | O60755 | HEK293 GalR3-CNG cAMP membrane potential fluorescence; galR3 body fused to GalR1 C-terminus | inhibition, % at 3 µM | 360,000 tested, 0.44% active;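 active = inhibition above the screen-wide average plus 3 SD, cut at about 13% in these data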;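 note: forskolin and galanin both at EC90 stimulate the cells; cAMP rise reported by CNG channel membrane potential dye signal; 0% = forskolin plus galanin with DMSO and 100% = forskolin alone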
Jurkat NFkB inh = lowers PMA/ionomycin-induced NF-kB signal in Jurkat cells; PMA/ionomycin-induced NF-kB luciferase reporter, luminescence; inhibition, % at 4 µM; 330,000 tested, 0.53% active; in the data active = inhibition above about 50%
Gli-Sufu block = antagonists of Gli-Sufu signaling. inhibition, % at 5 µM. AID 588413. Sufu-KO-LIGHT fibroblasts, Gli luciferase reporter luminescence. 340,000 tested, 0.74% active;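 active = inhibition above about 55%, limit read from the data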;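 note: 0% = DMSO-treated cells and 100% = wells with medium but no cells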
NR2E3 ag-2 = activates human photoreceptor nuclear receptor NR2E3; Q9Y5X4; GST-NR2E3/biotin-RetCOR TR-FRET, 1536-well; inhibition of corepressor binding, % at 4.78 µM; 320,000 tested, 0.12% active; AID 2300;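 active = percent inhibition above the cutoff of mean plus 3 SD of all tested compounds, set per screening campaign, cut at about 20% in these data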;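 note: 0% = DMSO wells and 100% = biotin wells as full block of FRET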
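Material: NR2E3–RetCOR corepressor complex | Quantity: 1.35 nM GST-tagged NR2E3 final | Schedule: 5 h at 4 °C | Replication: Singlicate compound wells | Reagent: RetCOR corepressor, biotinylated, 7 nM | Controls: Biotin wells as high control, 0.6% DMSO wells as low control | Signal: TR-FRET, Eu(K)-anti-GST donor, streptavidin-D2 acceptor, ex 340, em 617/671 nm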
NR2E3 ag conf = NR2E3 agonism confirmed in two-hybrid assay | shares compounds with NR2E3 ag-1 | CHO-S mammalian two-hybrid NR2E3-NCOR, luciferase luminescence | inhibition, % at 3.98 µM | 2,300 tested, 51% active | AID 624378;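 active = average inhibition above a cutoff equal to the mean inhibition of all tested compounds plus one SD, cut at about 70% in these data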;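 note: 0% = DMSO in NR2E3 cells and 100% = DMSO in cells lacking NR2E3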
VP16 counter = counter-screen for NR2E3 agonists: GAL4-VP16 reporter inhibitors; shares compounds with NR2E3 ag-1; CHO-S GAL4-VP16 luciferase reporter, luminescence; inhibition, % at 3.98 µM; 2,300 tested, 29% active;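 active = mean inhibition above a cutoff equal to the average over all tested compounds plus one standard deviation, cut at about 70% in these data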;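 note: luciferase from a UAS reporter driven by GAL4-VP16 transactivation; 0% = DMSO with VP16-transfected cells and 100% = DMSO with cells lacking VP16; higher means less reporter light so more repression of VP16 activity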
* marks the source's active call; other numbers are inactive results; · = no result given. In the library only some 1.8% were active in any assay of this set; here they are far more common.

SMILES	NR2E3 ag-1	697 NFkB inh	GalR3 antag	Jurkat NFkB inh	Gli-Sufu block	NR2E3 ag-2	NR2E3 ag conf	VP16 counter
C=CCN1C(=O)c2n[nH]c(COC)c2C1c1ccc(C)cc1 (stereo not drawn)	·	·	1	·	·	·	·	·
CC(C)(C)c1ccc(CC(=O)N2CCC2(C)C(=O)Nc2cnc3ccccc3c2)cc1 (stereo not drawn)	67	·	-8	·	·	·	66	48
CCCn1c(CNc2ccc(Br)cc2)nc2ccccc21	54	14	·	-3	-26	-1	27	22
CC(=O)Nc1ccc(NC(=O)c2nc(S(=O)(=O)Cc3ccccc3)ncc2Cl)cc1	11	-131	-6	8	5	1	·	·
COc1ccccc1CNc1nc(NCc2ccccc2F)c2sccc2n1	82*	·	·	·	·	·	94*	76*
Cc1ccc(/C=C2/CNC/C(=C/c3ccc(C)cc3)C2=O)cc1	65	·	-1	·	-2	·	15	-10
O=C(CCCN1C(=O)/C(=C/c2ccccc2Cl)SC1=S)NNC(=O)c1cccnc1	59	2	3	-35	-17	-1	-1	35
O=C1C=CC2(O[C@H](c3ccccc3)[C@@H](c3ccccc3)O2)[C@H](Sc2ccccc2O)C1	68	·	16*	·	23	·	92*	49
CC1=C(C(=O)NC2CCCc3c2cnn3-c2cccc(C)c2C)OCCO1 (stereo not drawn)	80*	·	0	·	57*	1	73*	67
Cc1cc(N)ccc1-n1c(C)ccc1C	-22	8	-6	6	-16	3	·	·
C[C@@H]1CN([C@H](C)CO)C(=O)c2cc(NS(=O)(=O)c3ccccc3)ccc2O[C@@H](C)CCCCO[C@@H]1CN(C)Cc1ccccc1	·	·	-4	·	·	·	·	·
Oc1c(C(c2cccs2)N2CCN(c3ccccc3)CC2)ccc2cccnc12 (stereo not drawn)	·	-38	·	-10	·	-1	·	·
O=C(C[C@@H]1CC[C@@H]2[C@H](COC[C@H](O)CN2CCC(F)(F)F)O1)NCc1ccc2c(c1)OCO2	·	·	-7	·	·	·	·	·
CCC1(CC)C(=O)C(C)(C)C(=O)OC1c1ccccn1 (stereo not drawn)	92*	-8	-4	6	1	0	19	15
C=CCN1[C@@H](C)[C@H](c2ccccc2)Oc2cccc(N3CCCC(C)C3)c2S1(=O)=O (stereo partly drawn)	·	·	-4	·	·	·	·	·
CCC(C)Nc1nc(-c2ccccn2)nc2ccccc12 (stereo not drawn)	100*	-18	-2	-6	20	2	99*	56
CCOC(=O)NC(=S)Nc1ccc(OC)cc1	-17	12	-3	-10	-20	0	·	·
OC(c1ccc(Cl)c(F)c1)c1ncc(-c2ccc(Cl)cc2)[nH]1 (stereo not drawn)	68	·	-7	·	·	·	86*	66
CS(=O)(=O)c1ccc(C(=O)N2CCN(Cc3ccccc3)CC2)cc1	-31	0	-5	-2	1	6	·	·
Cc1cc(NC(=O)CSCC(=O)Nc2ccccc2Oc2ccccc2)no1	2	-31	-3	-2	-3	-3	·	·
O=C(N[C@H](C(=O)N1CCC[C@H]1C(=O)NCc1ccccc1)c1ccccc1)c1ccc(Cl)cc1Cl	·	·	-8	·	·	·	·	·
O=C(CSc1nnnn1-c1ccccc1)Nc1nsc(-c2ccc(Cl)cc2)n1	70	11	-4	-3	-7	-135	98*	38
NC(=S)N/N=C/c1ccccc1	-23	-10	2	-6	9	-3	·	·
Brc1ccc2nc(-c3ccc(CN4CCC(c5nc6ccccc6[nH]5)CC4)cc3)c(-c3ccccc3)nc2c1	·	·	-5	·	·	·	·	·
CN(C)S(=O)(=O)N1CCC(Oc2ccc(C(=O)N3C[C@H]4CC[C@H]3C4)cc2)CC1	60	-10	-3	9	23	0	8	15
SMILES	NR2E3 ag-1	697 NFkB inh	GalR3 antag	Jurkat NFkB inh	Gli-Sufu block	NR2E3 ag-2	NR2E3 ag conf	VP16 counter
Nc1cc2c(cc1Cl)-c1ccc([N+](=O)[O-])cc1C2=NO	54	·	-8	·	8	·	25	-11
Cc1ccc(OCCN2CCC2(C)C(=O)NCc2cccc3ccccc23)cc1 (stereo not drawn)	-28	·	-2	·	·	·	·	·
NC(=S)N=Nc1c(O)[nH]c2ccccc12	10	13	4	12	-5	-8	·	·
COc1ccc(/C=C2/CSC/C(=C/c3ccc(OC)c(OC)c3)C2=O)cc1OC	64	·	3	·	-6	·	38	29
CCc1noc2cc(-c3ccccc3)n(C)c(=O)c12	·	·	-7	·	·	·	·	·
O=C(Cc1ccccc1)NNc1ccc2ccccc2c1	50	-42	-6	-31	4	-2	53	5
CCN(CC)CCNC(=O)c1ccc(NCN2C(=O)NC(c3ccccc3)(c3ccccc3)C2=O)cc1	·	·	-6	·	·	·	·	·
Oc1[nH]c2ccc(Br)cc2c1N=NC(=S)N1CCOCC1	98*	-3	13*	22	86*	1	90*	44
CC(/C=N/NC(=O)c1nnn(-c2nonc2N)c1C(C)C)=C\c1ccco1	2	-17	1	1	21	-2	·	·
Cc1ccccc1Nc1nc(N)nc(CSc2nc3ccccc3c(=O)n2C)n1	88*	-24	0	2	31	-1	13	32
COc1ccc2oc(C(=O)OCC(=O)N3CCN(S(=O)(=O)c4ccc(C)cc4)CC3)c(C)c2c1	70*	-1	-1	0	12	3	86*	72*
CCc1ccc(NC(=S)NNC(=O)c2ccccc2OC(F)F)cc1	·	-15	·	23	·	-1	·	·
COCc1cc(N2CCNC[C@H]2C)ccc1N1CCN(Cc2ccccc2)[C@@H](C)C1	·	·	-7	·	·	·	·	·
Cc1ccc(NS(=O)(=O)c2ccc3c(c2)NC(=O)CCS3)cc1C	54	-4	-8	0	5	-1	-2	22
FC(F)(F)c1cccc(Cc2noc(CN3CCC(c4ccncc4)CC3)n2)c1	49	-49	-7	36	38	1	78*	70
COC(CNC(=O)CSCc1nc(-c2ccc(SC)cc2)oc1C)OC	69	11	1	13	18	-3	78*	49
Cc1ccc(S(=O)(=O)N2[C@@H](c3ccc(Cl)c(Cl)c3)C(C(=O)O)=C[C@H]2CC2CCCC2)cc1	88*	14	3	4	0	·	82*	47
CCCNC(=O)Cn1cccc1C(=O)c1ccccc1	89*	14	-2	7	-12	-2	22	11
